# Key:
# Format in all cases: functional
# HOP-92 = assay: Growth inhibition of human HOP-92 cells incubated for 48 hrs by sulforhodamine B assay
# Procedure, shortened: (§1)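 NCI60 panel at the NCI Developmental Therapeutics Program. Only compounds active in the 10 µM screen went to dose-response testing. GI50, the concentration giving 50% of maximal inhibition of proliferation, and TGI, the concentration giving total growth inhibition, were derived from the dose-response curves.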
# COLO 205 = assay: Growth inhibition of human COLO 205 cells assessed as cell growth at 0.01 uM incubated for 48 hrs by sulforhodamine B assay relative to control; conditions: read-out: Activity
# Procedure, shortened: (§2)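 NCI Developmental Therapeutics Program NCI60 panel. Compounds that were active in the 10 µM one-dose screen went on to dose–response testing. Growth at each concentration is expressed relative to untreated control (100%). GI50 (concentration giving 50% of maximal inhibition of proliferation) and TGI (concentration giving total growth inhibition) were derived from the curves.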
# UO-31 [1] = assay: Growth inhibition of human UO-31 cells assessed as cell growth at 100 uM incubated for 48 hrs by sulforhodamine B assay relative to control; conditions: read-out: Activity
# OVCAR-4 = assay: Growth inhibition of human OVCAR-4 cells assessed as cell growth at 0.01 uM incubated for 48 hrs by sulforhodamine B assay relative to control; conditions: read-out: Activity
# CAKI-1 = assay: Growth inhibition of human CAKI-1 cells assessed as cell growth at 0.1 uM incubated for 48 hrs by sulforhodamine B assay relative to control; conditions: read-out: Activity; procedure, shortened: as §2
# MCF7 = assay: Growth inhibition of human MCF7 cells assessed as cell growth at 0.01 uM incubated for 48 hrs by sulforhodamine B assay relative to control; conditions: read-out: Activity
# OVCAR-8 [2] = assay: Growth inhibition of human OVCAR-8 cells assessed as cell growth at 0.01 uM incubated for 48 hrs by sulforhodamine B assay relative to control; conditions: read-out: Activity
# SN12C = assay: Growth inhibition of human SN12C cells assessed as cell growth at 0.1 uM incubated for 48 hrs by sulforhodamine B assay relative to control; conditions: read-out: Activity
# M14 [3] = assay: Growth inhibition of human M14 cells assessed as cell growth at 100 uM incubated for 48 hrs by sulforhodamine B assay relative to control; conditions: read-out: Activity
# U-251 = assay: Growth inhibition of human U-251 cells assessed as cell growth at 100 uM incubated for 48 hrs by sulforhodamine B assay relative to control; conditions: read-out: Activity
# LOX IMVI = assay: Growth inhibition of human LOX IMVI cells assessed as cell growth at 0.01 uM incubated for 48 hrs by sulforhodamine B assay relative to control; conditions: read-out: Activity
# OVCAR-3 [4] = assay: Growth inhibition of human OVCAR-3 cells assessed as cell growth at 1 uM incubated for 48 hrs by sulforhodamine B assay relative to control; conditions: read-out: Activity
# NCI-H23 = assay: Growth inhibition of human NCI-H23 cells assessed as cell growth at 0.1 uM incubated for 48 hrs by sulforhodamine B assay relative to control; conditions: read-out: Activity
# A549 = assay: Growth inhibition of human A549/ATCC cells assessed as cell growth at 0.01 uM incubated for 48 hrs by sulforhodamine B assay relative to control; conditions: read-out: Activity; procedure, shortened: as §2
# MDA-MB-468 = assay: Growth inhibition of human MDA-MB-468 cells assessed as cell growth at 0.1 uM incubated for 48 hrs by sulforhodamine B assay relative to control; conditions: read-out: Activity
# T47D = assay: Growth inhibition of human T47D cells assessed as cell growth at 0.1 uM incubated for 48 hrs by sulforhodamine B assay relative to control; conditions: read-out: Activity
# M14 [5] = assay: Growth inhibition of human M14 cells assessed as cell growth at 0.1 uM incubated for 48 hrs by sulforhodamine B assay relative to control; conditions: read-out: Activity
# TK-10 = assay: Growth inhibition of human TK-10 cells assessed as cell growth at 0.01 uM incubated for 48 hrs by sulforhodamine B assay relative to control; conditions: read-out: Activity
# UO-31 [6] = assay: Growth inhibition of human UO-31 cells assessed as cell growth at 0.01 uM incubated for 48 hrs by sulforhodamine B assay relative to control; conditions: read-out: Activity
# OVCAR-5 = assay: Growth inhibition of human OVCAR-5 cells assessed as cell growth at 1 uM incubated for 48 hrs by sulforhodamine B assay relative to control; conditions: read-out: Activity
# IGROV-1 [7] = assay: Growth inhibition of human IGROV-1 cells assessed as cell growth at 0.01 uM incubated for 48 hrs by sulforhodamine B assay relative to control; conditions: read-out: Activity
# M14 [8] = assay: Growth inhibition of human M14 cells assessed as cell growth at 1 uM incubated for 48 hrs by sulforhodamine B assay relative to control; conditions: read-out: Activity
# NCI-H460 = assay: Growth inhibition of human NCI-H460 cells assessed as cell growth at 0.01 uM incubated for 48 hrs by sulforhodamine B assay relative to control; conditions: read-out: Activity
# UACC-257 = assay: Growth inhibition of human UACC-257 cells assessed as cell growth at 0.1 uM incubated for 48 hrs by sulforhodamine B assay relative to control; conditions: read-out: Activity
# OVCAR-8 [9] = assay: Growth inhibition of human OVCAR-8 cells assessed as cell growth at 0.1 uM incubated for 48 hrs by sulforhodamine B assay relative to control; conditions: read-out: Activity
# UACC-62 = assay: Growth inhibition of human UACC-62 cells assessed as cell growth at 0.01 uM incubated for 48 hrs by sulforhodamine B assay relative to control; conditions: read-out: Activity
# OVCAR-3 [10] = assay: Growth inhibition of human OVCAR-3 cells incubated for 48 hrs by sulforhodamine B assay
# Procedure, shortened: (§3)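 NCI DTP 60-line human tumour panel. Dose-response curves were run only for ligands active in the initial 10 µM screen. GI50 (concentration giving 50% of maximal inhibition of proliferation) and TGI (concentration giving total growth inhibition) were derived from these curves.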
# MOLT-4 = assay: Growth inhibition of human MOLT-4 cells assessed as cell growth at 0.01 uM incubated for 48 hrs by sulforhodamine B assay relative to control; conditions: read-out: Activity
# 786-0 = assay: Growth inhibition of human 786-0 cells incubated for 48 hrs by sulforhodamine B assay; procedure, shortened: as §2
# HCT-116 = assay: Growth inhibition of human HCT-116 cells assessed as cell growth at 100 uM incubated for 48 hrs by sulforhodamine B assay relative to control; conditions: read-out: Activity
# MDA-MB-435 = assay: Growth inhibition of human MDA-MB-435 cells incubated for 48 hrs by sulforhodamine B assay; procedure, shortened: as §1
# SK-OV-3 = assay: Growth inhibition of human SK-OV-3 cells incubated for 48 hrs by sulforhodamine B assay; procedure, shortened: as §3
# SR = assay: Growth inhibition of human SR cells incubated for 48 hrs by sulforhodamine B assay; procedure, shortened: as §3
# IGROV-1 [11] = assay: Growth inhibition of human IGROV-1 cells assessed as cell growth at 100 uM incubated for 48 hrs by sulforhodamine B assay relative to control; conditions: read-out: Activity
# HT-29 = assay: Growth inhibition of human HT-29 cells assessed as cell growth at 0.1 uM incubated for 48 hrs by sulforhodamine B assay relative to control; conditions: read-out: Activity
# [12] = read-out: LC50 (the source's name)
structure (smiles),measurement,setting,value
Nc1c(C(=O)Nc2ccccc2)sc2nc3c(cc12)CN(Cc1ccccc1)CC3,GI50,HOP-92,2.48 µM
same,LC50 (concentration killing 50% of the starting cells),HOP-92,> 100 µM
same,TGI,HOP-92,20.4 µM
same,growth at 0.01 µM,COLO 205,100%
same,growth at 100 µM,UO-31 [1],32%
same,growth at 0.01 µM,OVCAR-4,101%
same,growth at 0.1 µM,CAKI-1,86%
same,growth at 0.01 µM,MCF7,93%
same,growth at 0.01 µM,OVCAR-8 [2],100%
same,growth at 0.1 µM,SN12C,94%
same,growth at 100 µM,M14 [3],35%
same,growth at 100 µM,U-251,12%
same,growth at 0.01 µM,LOX IMVI,94%
same,growth at 1 µM,OVCAR-3 [4],100%
same,growth at 0.1 µM,NCI-H23,101%
same,growth at 0.01 µM,A549,98%
same,growth at 0.1 µM,MDA-MB-468,98%
same,growth at 0.1 µM,T47D,79%
same,growth at 0.1 µM,M14 [5],91%
same,growth at 0.01 µM,TK-10,93%
same,growth at 0.01 µM,UO-31 [6],80%
same,growth at 1 µM,OVCAR-5,93%
same,growth at 0.01 µM,IGROV-1 [7],95%
same,growth at 1 µM,M14 [8],91%
same,growth at 0.01 µM,NCI-H460,101%
same,growth at 0.1 µM,UACC-257,95%
same,growth at 0.1 µM,OVCAR-8 [9],101%
same,growth at 0.01 µM,UACC-62,95%
same,GI50,OVCAR-3 [10],11.4 µM
same,TGI,OVCAR-3 [10],> 100 µM
same,CC50,OVCAR-3 [10]; [12],> 100 µM
same,growth at 0.01 µM,MOLT-4,97%
same,GI50,786-0,13 µM
same,TGI,786-0,> 100 µM
same,CC50,786-0; [12],> 100 µM
same,growth at 100 µM,HCT-116,17%
same,GI50,MDA-MB-435,3.43 µM
same,TGI,MDA-MB-435,71.6 µM
same,CC50,MDA-MB-435; [12],> 100 µM
same,GI50,SK-OV-3,3.53 µM
same,TGI,SK-OV-3,> 100 µM
same,CC50,SK-OV-3; [12],> 100 µM
same,GI50,SR,13.1 µM
same,LC50,SR,> 100 µM
same,TGI,SR,> 100 µM
same,growth at 100 µM,IGROV-1 [11],32%
same,growth at 0.1 µM,HT-29,101%
